In article PMC3832383 (Drug Design, Development and Therapy, 2013):
Converted amounts (≈) assume the structure as drawn. Where two headings read alike, the source gives them in different places.

Legend:
[1] = tested on: P. falciparum strain NF54; test: [3H]hypoxanthine incorporation assay, unsynchronized parasites; type: cell-based; conditions: Plasmodium falciparum, NF54, 72 h
Outline: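 Two ways of diluting the 10 mg/mL stock were compared. In one, the stock went straight into hypoxanthine-free medium. In the other, it was diluted 1/50 in co-solvent, then 1/100 and 1/2 in hypoxanthine-free medium.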

[2] = tested on: P. falciparum strain NF54; conditions: unsynchronized NF54; cited from earlier work
[3] = tested on: Plasmodium falciparum strain NF54 (rings, trophozoites, schizonts); test: In vitro assessment of stage-specific activity, synchronous cultures; type: cell-based; conditions: control drug; data not shown
Outline: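 P. falciparum NF54 synchronized by two 5% D-sorbitol treatments, with intervals set to give rings (>80%, ≤6 h old), trophozoites (≥80%, ≤20 h) or early schizonts (≤36 h). Stages were exposed 6 or 24 h to two-fold dilutions (final 250–7.81 ng/mL) in hypoxanthine-free medium, co-solvent <0.5%, then washed and assessed by [3H]hypoxanthine incorporation. Values are mean ± SD of 3–4 independent experiments.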

Row | Structure (SMILES) | IC50 [1] | IC50 [2] | effect against ring and trophozoite stages [3]
1 | COc1ccc2nc3cc(Cl)ccc3c(Nc3cc(CN4CCCC4)c(O)c(CN4CCCC4)c3)c2n1 [pyronaridine] | 2.6 ng/mL (≈ 0.00502 µM) |  | 
2 | O=C1C(O)=C([C@H]2CC[C@H](c3ccc(Cl)cc3)CC2)C(=O)c2ccccc21 [atovaquone] |  | 0.38 ng/mL (≈ 0.00104 µM) | 
3 | C[C@@H]1CC[C@H]2[C@@H](C)C(=O)O[C@@H]3O[C@@]4(C)CC[C@@H]1[C@]32OO4 [artemisinin] | 3 ng/mL (≈ 0.0106 µM) |  | 
4 | OC(c1cc(C(F)(F)F)nc2c(C(F)(F)F)cccc12)C1CCCCN1 (stereo not drawn) [mefloquine] | 4.1 ng/mL (≈ 0.0108 µM) |  | 
5 | Clc1ccc2c(N3CCN(CCCN4CCN(c5ccnc6cc(Cl)ccc56)CC4)CC3)ccnc2c1 [piperaquine] | 7.8 ng/mL (≈ 0.0146 µM) |  | 
6 | [H]/N=C(\N/C(=N/[H])Nc1ccc(Cl)cc1)NC(C)C [proguanil] |  | 440 ng/mL (≈ 1.73 µM) | 

Now from value to molecule, other results behind:

Row | IC50 [1] | Structure (SMILES) | IC50 [2] | effect against ring and trophozoite stages [3]
7 | 3 ng/mL (≈ 0.0121 µM) | CCc1nc(N)nc(N)c1-c1ccc(Cl)cc1 [pyrimethamine] |  | ineffective
8 | 1.5 ng/mL (≈ 0.00422 µM) | CCN(CC)Cc1cc(Nc2ccnc3cc(Cl)ccc23)ccc1O [amodiaquine] |  | 
